Converted amounts (≈) assume the structure as drawn. The source made the active and inactive calls. The rule behind the calls is not given here.
Assays:
[1] = system: Mycolicibacterium aurum; experiment: Inhibition of multidrug resistance efflux pump in Mycobacterium aurum ATCC 23366 assessed as inhibition of ethidium bromide efflux by measuring relative fluorescence units for ethidium bromide accumulation at 1/4 times MIC incubated for 60 mins by fluorimetric assay
How it was run: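 Whole-cell efflux assay: early-log cells (OD600 ~0.8) adjusted to OD600 0.4, washed into PBS; 4-6x10^7 bacteria/mL with 0.4% glucose, 0.5 mg/L ethidium bromide substrate and compound at 1/4x MIC. Fluorescence ex 544/em 590 nm at 37 °C every minute for 60 min; accumulation scored 0-4 by relative fluorescence bands. Verapamil positive, PBS negative control.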

[2] = system: Mycolicibacterium smegmatis; experiment: Antimycobacterial activity against Mycobacterium smegmatis str. MC2 155 ATCC 700084 assessed as inhibition of mycobacterial growth incubated for 24 hrs by MABA method; format: functional; conditions: MC2 155 ATCC 700084, 24 h
[3] = system: Mycolicibacterium aurum; experiment: Antimycobacterial activity against Mycobacterium aurum ATCC 23366 assessed as inhibition of mycobacterial growth incubated for 4 days; format: functional
How it was run: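 HT-SPOTi agar dilution: two-fold serial dilutions of compound were mixed into Middlebrook 7H10 agar with 0.05% glycerol and 10% OADC, giving a final range of 500–0.5 µg/mL. Each well was spotted with 2x10^3 CFU of early-to-mid-log culture. Plates were incubated at 35 or 37 °C until spots appeared in control wells. Controls were DMSO-only and isoniazid. The MIC was read, in triplicate.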

[4] = system: Mycobacterium tuberculosis; experiment: Antimycobacterial activity against Mycobacterium tuberculosis mc'2-7000x assessed as inhibition of mycobacterial growth; format: functional
[5] = system: Mycobacterium tuberculosis; experiment: Antimycobacterial activity against Mycobacterium tuberculosis H37Rv ATTC 27294 assessed as inhibition of mycobacterial growth incubated for 7 days; format: functional; conditions: H37Rv ATTC 27294, 168 h
How it was run: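 MIC by HT-SPOTi on Middlebrook 7H10 agar with 0.05% (v/v) glycerol and 10% (v/v) OADC in 96-well format. Compounds dissolved at 50 mg/mL (stock), two-fold serial dilutions, final 500-0.5 µg/mL. Each well spotted with 2 µL early-to-midlog culture (2x10^3 CFU), incubated at 37 °C until distinct spots in control wells. DMSO-only and isoniazid controls; triplicate.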

[6] = Cytotoxic activity against human THP1 cells assessed as reduction in cell viability incubated for 48 hrs by […] based assay; design: species or system THP-1; conditions: THP1 cells
How it was run: (§1)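 RAW264.7 or THP-1 cells were grown in RPMI-1640 with 10% FBS and seeded at 10^5 cells/mL. Compound was two-fold serially diluted from a 50 mg/mL stock, with a solvent-control row. Plates were held 48 h at 37 °C in 5% CO2. Wells were washed twice with PBS, with centrifugation between washes for THP-1, then given fresh RPMI plus 0.01% […]. After overnight incubation, fluorescence was read at 560/590 nm and GIC50 derived.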

[7] = Cytotoxic activity against mouse RAW264.7 cells assessed as reduction in cell viability incubated for 48 hrs by […] based assay; how it was run: as §1
[8] = Selectivity index, ratio of GIC50 for cytotoxicity against mouse RAW264.7 cells to MIC for Mycobacterium tuberculosis H37Rv ATTC 27294; format: toxicity, cell-based; conditions: read-out: Selectivity Index
How it was run: (§2)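 SI = GIC50 / H37Rv MIC (agar spot assay). GIC50 from cells in RPMI-1640 + 10% FBS, 37 °C, 5% CO2; 10^5 cells/mL added to two-fold compound dilutions from 50 mg/mL stock, solvent control row. 48 h exposure, washes (THP-1 centrifuged), fresh medium plus 0.01% […], overnight; fluorescence ex 560/em 590 nm.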

[9] = Selectivity index, ratio of GIC50 for cytotoxicity against human THP1 cells to MIC for Mycobacterium tuberculosis H37Rv ATTC 27294; format: toxicity, cell-based, THP-1; conditions: read-out: Selectivity Index; how it was run: as §2

SMILES | Activity [1] | MIC [2] | MIC ([3]; ATCC 23366, 96 h) | MIC [4] | MIC [5] | GI50 at 48 h [6] | GI50 at 48 h [7] | selectivity ratio [8] | selectivity ratio [9] | MIC [3]
Cc1cc(CNCc2ccc(F)cc2)c(C)n1-c1ccc(Cl)cc1 | 1 RFU | 2 µg/mL (≈ 5.83 µM) | 1.9 µg/mL (≈ 5.54 µM) | 0.7 µg/mL (≈ 2.04 µM) | > 125 µg/mL | 8.4 µg/mL (≈ 24.5 µM) | 26 µg/mL (≈ 75.8 µM) | – | – | –
Cc1cc(CNC2C3CC4CC(C3)CC2C4)c(C)n1-c1ccc(Cl)cc1 (stereo not drawn) | 1 RFU | 16 µg/mL (≈ 43.4 µM) | 62 µg/mL (≈ 168 µM) | 1 µg/mL (≈ 2.71 µM) | 1.9 µg/mL (≈ 5.15 µM) | 15 µg/mL (≈ 40.7 µM) | 19 µg/mL (≈ 51.5 µM) | 10 | 7.8 | –
Cc1cc(CN2CCN(c3ccccc3)CC2)c(C)n1-c1ccc(Cl)cc1 | 1 RFU | 32 µg/mL (≈ 84.2 µM) | 31 µg/mL (≈ 81.6 µM) | 32 µg/mL (≈ 84.2 µM) | 7.8 µg/mL (≈ 20.5 µM) | 25 µg/mL (≈ 65.8 µM) | 33 µg/mL (≈ 86.9 µM) | 4.2 | 3.2 | –
Cc1c(CN2CCN(C34CC5CC(CC(C5)C3)C4)CC2)cc(-c2ccc(Cl)cc2)n1-c1ccc(Cl)cc1 | 3 RFU | 3.3 µg/mL (≈ 6.17 µM) | 62 µg/mL (≈ 116 µM) | 0.5 µg/mL (≈ 0.935 µM) | 7.8 µg/mL (≈ 14.6 µM) | 35 µg/mL (≈ 65.5 µM) | 23 µg/mL (≈ 43 µM) | 2.9 | 4.5 | –
Cc1cc(CN2CCN(C3C4CC5CC(C4)CC3C5)CC2)c(C)n1-c1ccc(C(C)C)cc1 (stereo not drawn) | 3 RFU | 21 µg/mL (≈ 47.1 µM) | 500 µg/mL (≈ 1120 µM) | 3.3 µg/mL (≈ 7.4 µM) | 16 µg/mL (≈ 35.9 µM) | 72 µg/mL (≈ 162 µM) | 92 µg/mL (≈ 206 µM) | 5.7 | 4.5 | –
Cc1c(CN2CCN(C3C4CC5CC(C4)CC3C5)CC2)cc(-c2ccc(Cl)cc2)n1-c1ccc(Cl)cc1 (stereo not drawn) | 0 RFU | > 64 µg/mL | – | > 64 µg/mL | 62 µg/mL (≈ 116 µM) | 500 µg/mL (≈ 935 µM) | 95 µg/mL (≈ 178 µM) | 1.5 | 8.1 | inactive
Cc1c(CNC2CCCCC2)cc(-c2ccc(Cl)cc2)n1-c1ccc(Cl)cc1 | 2 RFU | 4 µg/mL (≈ 9.68 µM) | 1 µg/mL (≈ 2.42 µM) | 8 µg/mL (≈ 19.4 µM) | – | 3.9 µg/mL (≈ 9.43 µM) | – | – | 0.5 | –
Cc1ccc(CNCc2cc(C)n(-c3ccc(Cl)cc3)c2C)cc1 | 2 RFU | 8 µg/mL (≈ 23.6 µM) | 1.9 µg/mL (≈ 5.61 µM) | 2 µg/mL (≈ 5.9 µM) | 1 µg/mL (≈ 2.95 µM) | 6.1 µg/mL (≈ 18 µM) | 0.1 µg/mL (≈ 0.295 µM) | 0.1 | 6.1 | –
Cc1cccc(-n2c(C)cc(CN3CCN(C4C5CC6CC(C5)CC4C6)CC3)c2C)c1 (stereo not drawn) | 2 RFU | 64 µg/mL (≈ 153 µM) | 500 µg/mL (≈ 1200 µM) | 32 µg/mL (≈ 76.6 µM) | 16 µg/mL (≈ 38.3 µM) | 37 µg/mL (≈ 88.6 µM) | 22 µg/mL (≈ 52.7 µM) | 1.4 | 2.3 | –
Cc1c(CN2CCN(c3ccccc3)CC2)c(CN2CCN(c3ccccc3)CC2)c(C)n1-c1ccc(Cl)cc1 | 2 RFU | > 64 µg/mL | 250 µg/mL (≈ 451 µM) | > 64 µg/mL | 31 µg/mL (≈ 55.9 µM) | 113 µg/mL (≈ 204 µM) | 500 µg/mL (≈ 902 µM) | 16 | 3.6 | –
Cc1cc(CN2CCN(C3CCCCC3)CC2)c(C)n1-c1ccc(Cl)cc1 | 4 RFU | 27 µg/mL (≈ 70 µM) | 31 µg/mL (≈ 80.3 µM) | 8 µg/mL (≈ 20.7 µM) | 3.9 µg/mL (≈ 10.1 µM) | 16 µg/mL (≈ 41.5 µM) | 5.5 µg/mL (≈ 14.2 µM) | 1.4 | 4.1 | –
Cc1cc(CNCc2ccc(Cl)cc2)c(C)n1-c1ccc(Cl)cc1 | 2 RFU | 4 µg/mL (≈ 11.1 µM) | 1.9 µg/mL (≈ 5.29 µM) | 2 µg/mL (≈ 5.57 µM) | 16 µg/mL (≈ 44.5 µM) | 18 µg/mL (≈ 50.1 µM) | 0.1 µg/mL (≈ 0.278 µM) | 0.006 | 1.1 | –
Cc1c(CN2CCN(C3CC4CCC3C4)CC2)cc(-c2ccc(Cl)cc2)n1-c1ccc(Cl)cc1 (mixture of isomers) | – | 64 µg/mL | 250 µg/mL | 64 µg/mL | – | 429 µg/mL | – | – | 6.7 | –

Reference: ChEMBL document CHEMBL3797154, “Design and Synthesis of 1-((1,5-Bis(4-chlorophenyl)-2-methyl-1H-pyrrol-3-yl)methyl)-4-methylpiperazine (BM212) and N-Adamantan-2-yl-N'-((E)-3,7-dimethylocta-2,6-dienyl)ethane-1,2-diamine (SQ109) Pyrrole Hybrid Derivatives: Discovery of Potent Antitubercular Agents Effective against …” (J Med Chem, 2016)
